In ChEMBL document CHEMBL3286275, “Identification of 1-{2-[4-chloro-1'-(2,2-dimethylpropyl)-7-hydroxy-1,2-dihydrospiro[indole-3,4'-piperidine]-1-yl]phenyl}-3-{5-chloro-[1,3]thiazolo[5,4-b]pyridin-2-yl}urea, a potent, efficacious and orally bioavailable P2Y(1) antagonist as an antiplatelet agent” (Bioorg Med Chem Lett, 2014):
pIC50: −log10 of the molar value. In brackets after ≈: the same amount, converted by molar mass. Blank lines part the entries; values can stand above or below the compound they belong to. Activity calls are given as the source filed them. No cut-off for these calls is given here.

Legend:
Liver microsome [1] = experiment: Metabolic stability in rat liver microsomes assessed as compound remaining; format: ADME
Outline: (§1)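 Liver microsome stability: percent of compound remaining after incubation with […] (3 µM microsomes in some cases).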

Liver microsome [2] = experiment: Metabolic stability in human liver microsomes assessed as compound remaining; format: ADME; outline: as §1
Platelet = experiment: Inhibition of ADP-induced platelet aggregation in platelet-rich human plasma; format: functional
Outline: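 Human platelet-rich plasma; aggregation triggered by 10 µM ADP; IC50 determined.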

P2Y purinoceptor 1 = P2Y purinoceptor 1 (Homo sapiens, UniProt P47900); experiment: Antagonist activity at P2Y1 receptor in human platelets by FLIPR assay in presence of 2-methylthio-ADP
Sequence of P2Y purinoceptor 1 (P47900 whole entry): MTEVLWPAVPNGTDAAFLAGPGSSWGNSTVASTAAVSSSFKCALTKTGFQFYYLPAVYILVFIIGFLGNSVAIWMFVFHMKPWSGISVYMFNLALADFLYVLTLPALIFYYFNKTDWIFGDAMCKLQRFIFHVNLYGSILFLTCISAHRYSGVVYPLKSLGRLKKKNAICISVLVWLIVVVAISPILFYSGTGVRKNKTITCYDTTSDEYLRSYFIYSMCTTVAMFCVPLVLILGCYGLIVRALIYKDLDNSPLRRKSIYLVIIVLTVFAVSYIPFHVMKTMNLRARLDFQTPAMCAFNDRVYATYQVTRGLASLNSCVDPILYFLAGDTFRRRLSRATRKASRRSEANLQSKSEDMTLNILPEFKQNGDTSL
Outline: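 Washed human platelets with endogenous P2Y1; calcium signalling read by FLIPR with reduced protein (~0.1% BSA); agonist 2-methylthio-ADP at 1 µM; IC50 given as mean ± SD.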

[3] = Aqueous solubility of the compound at pH 3.9; format: physicochemical; settings: aqueous medium, read-out: Activity
Outline: (§2)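 Aqueous solubility taken on crystalline material: free base at pH 6.5, mono-methanesulfonic acid salt at pH 3.9.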

Rattus norvegicus [4] = experiment: Toxicity in rat assessed as prolongation of mesentric bleeding time at 10 mg/kg, po relative to control; format: organism-based; design: dose 10 mg/kg, route oral; settings: in vivo
Outline: (§3)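 Pentobarbital-anesthetized rats dosed by oral gavage 1 h before bleeding-time induction. Vehicle was 1 ml/kg of 10% N,N-dimethylacetamide/90% dextrose 5% water, and compound was given at 0.3, 1, 3 and 10 mg/kg. Cuticle and mesenteric bleeding times were measured and expressed as fold prolongation relative to vehicle. Group sizes were indicated per group.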

Rattus norvegicus [5] = experiment: Toxicity in rat assessed as prolongation of cuticle bleeding time at 10 mg/kg, po relative to control; format: organism-based; design: dose 10 mg/kg, route oral; settings: in vivo; outline: as §3
Rattus norvegicus [6] = experiment: Antiplatelet activity in pentobarbital anesthetized rat assessed as reduction in platelet aggregation at 10 mg/kg, po; format: functional; design: scale not given: the % may be the effect or the level left
Outline: (§4)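 Pentobarbital-anesthetized rats; vehicle (1 ml/kg of 10% N,N-dimethylacetamide/90% dextrose 5% water) or 0.3, 1, 3, 10 mg/kg by oral gavage 1 h before FeCl2-induced carotid thrombosis or cuticle/mesenteric bleeding time. End points were thrombus weight and blood flow. Blood was drawn at the end of the thrombosis protocol for ex vivo aggregation. ID50 values derived; SEM reported.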

Rattus norvegicus [7] = experiment: Antithrombotic activity in pentobarbital anesthetized rat assessed as reduction in FeCl2-induced thrombus weight at 10 mg/kg, po administered 1 hr prior to FeCl2 challenge; format: functional; design: scale not given: the % may be the effect or the level left; outline: as §4
Rattus norvegicus [8] = experiment: Antithrombotic activity in pentobarbital anesthetized rat assessed as preservation of blood flow at 10 mg/kg, po administered 1 hr prior to FeCl2 challenge; format: functional, organism-based; design: dose 10 mg/kg; outline: as §4
Rattus norvegicus [9] = experiment: Toxicity in po dosed pentobarbital anesthetized rat assessed as prolongation of bleeding time measured after 1 hr; format: organism-based; settings: in vivo; outline: as §4
Rattus norvegicus [10] = experiment: Ex vivo inhibition of platelet aggregation in po dosed pentobarbital anesthetized rat administered 1 hr prior to FeCl2 challenge; format: functional; outline: as §4
Rattus norvegicus [11] = experiment: Antithrombotic activity in po dosed pentobarbital anesthetized rat assessed as maintainance of blood flow administered 1 hr prior to FeCl2 challenge; format: functional, organism-based; outline: as §4
Rattus norvegicus [12] = experiment: Antithrombotic activity in po dosed pentobarbital anesthetized rat assessed as reduction in FeCl2-induced thrombus weight administered 1 hr prior to FeCl2 challenge
Blood [13] = experiment: Drug uptake in rat blood at 10 mg/kg, po; format: ADME, organism-based; design: dose 10 mg/kg, route oral; settings: in vivo, read-out: Drug uptake
Blood [14] = experiment: Drug uptake in rat blood at 3 mg/kg, po; format: ADME, organism-based; design: dose 3 mg/kg, route oral; settings: in vivo, read-out: Drug uptake
Blood [15] = experiment: Drug uptake in rat blood at 1 mg/kg, po; format: ADME, organism-based; design: dose 1 mg/kg, route oral; settings: in vivo, read-out: Drug uptake
Blood [16] = experiment: Drug uptake in rat blood at 0.3 mg/kg, po; format: ADME, organism-based; design: dose 0.3 mg/kg, route oral; settings: in vivo, read-out: Drug uptake
[17] = Oral bioavailability in cynomolgus monkey at 5 mg/kg; format: ADME, organism-based, Macaca fascicularis; settings: in vivo
Outline: (§5)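 Dog and cynomolgus PK used the methanesulfonic acid salt at 0.2 mg/kg IV and 5 mg/kg PO; clearance, Vdss, half-life and oral bioavailability determined.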

[18] = Oral bioavailability in dog at 5 mg/kg; format: ADME, organism-based, Canis lupus familiaris; settings: in vivo; outline: as §5
[19] = Half life in cynomolgus monkey at 0.2 mg/kg, iv and 5 mg/kg, po; format: ADME, organism-based, Macaca fascicularis; settings: in vivo; outline: as §5
[20] = Half life in dog at 0.2 mg/kg, iv and 5 mg/kg, po; format: ADME, organism-based, Canis lupus familiaris; settings: in vivo; outline: as §5
[21] = Volume of distribution at steady state in cynomolgus monkey at 0.2 mg/kg, iv and 5 mg/kg, po; format: ADME, organism-based, Macaca fascicularis; settings: in vivo, read-out: Vdss; outline: as §5
[22] = Volume of distribution at steady state in dog at 0.2 mg/kg, iv and 5 mg/kg, po; format: ADME, organism-based, Canis lupus familiaris; settings: in vivo, read-out: Vdss; outline: as §5
[23] = Clearance in cynomolgus monkey at 0.2 mg/kg, iv and 5 mg/kg, po; format: ADME, organism-based, Macaca fascicularis; settings: in vivo; outline: as §5
[24] = Clearance in dog at 0.2 mg/kg, iv and 5 mg/kg, po; format: ADME, organism-based, Canis lupus familiaris; settings: in vivo; outline: as §5
[25] = Plasma protein binding in rat; format: ADME, cell-free; settings: read-out: PPB (converted)
[26] = Plasma protein binding in rabbit; format: ADME, cell-free, Oryctolagus cuniculus; settings: read-out: PPB (converted)
[27] = Plasma protein binding in human; format: ADME, cell-free; settings: read-out: PPB (converted)
Oryctolagus cuniculus [28] = experiment: Cardiotoxicity in rabbit assessed as increase in QTc at 10 to 30 mg/kg, iv by surface electrocardiography; format: toxicity, organism-based; design: dose 10-30 mg/kg, route intravenous; settings: in vivo
Outline: (§6)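 Anesthetized rabbits given IV doses of 3, 10 and 30 mg/kg in increasing order; plasma concentrations measured; PR, QRS and QTc intervals read by surface ECG.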

Oryctolagus cuniculus [29] = experiment: Cardiotoxicity in rabbit assessed as QRS interval at 3 to 30 mg/kg, iv by surface electrocardiography; format: toxicity, organism-based; design: dose 3-30 mg/kg, route intravenous; settings: in vivo; outline: as §6
Oryctolagus cuniculus [30] = experiment: Cardiotoxicity in rabbit assessed as PR interval at 3 to 30 mg/kg, iv by surface electrocardiography; format: toxicity, organism-based; design: dose 3-30 mg/kg, route intravenous; settings: in vivo; outline: as §6
Plasma [31] = experiment: Plasma concentration in rabbit at 30 mg/kg, iv; format: ADME, organism-based, Oryctolagus cuniculus; design: dose 30 mg/kg, route intravenous; settings: in vivo; outline: as §6
Plasma [32] = experiment: Plasma concentration in rabbit at 3 mg/kg, iv; format: ADME, organism-based, Oryctolagus cuniculus; design: dose 3 mg/kg, route intravenous; settings: in vivo; outline: as §6
Plasma [33] = experiment: Plasma concentration in rabbit at 10 mg/kg, iv; format: ADME, organism-based, Oryctolagus cuniculus; design: dose 10 mg/kg, route intravenous; settings: in vivo; outline: as §6
hERG (KCNH2) = hERG (KCNH2) (Homo sapiens, UniProt Q12809); experiment: Inhibition of human ERG channel at 1 uM by patch clamp technique
Sequence of hERG (KCNH2) (Q12809 whole entry): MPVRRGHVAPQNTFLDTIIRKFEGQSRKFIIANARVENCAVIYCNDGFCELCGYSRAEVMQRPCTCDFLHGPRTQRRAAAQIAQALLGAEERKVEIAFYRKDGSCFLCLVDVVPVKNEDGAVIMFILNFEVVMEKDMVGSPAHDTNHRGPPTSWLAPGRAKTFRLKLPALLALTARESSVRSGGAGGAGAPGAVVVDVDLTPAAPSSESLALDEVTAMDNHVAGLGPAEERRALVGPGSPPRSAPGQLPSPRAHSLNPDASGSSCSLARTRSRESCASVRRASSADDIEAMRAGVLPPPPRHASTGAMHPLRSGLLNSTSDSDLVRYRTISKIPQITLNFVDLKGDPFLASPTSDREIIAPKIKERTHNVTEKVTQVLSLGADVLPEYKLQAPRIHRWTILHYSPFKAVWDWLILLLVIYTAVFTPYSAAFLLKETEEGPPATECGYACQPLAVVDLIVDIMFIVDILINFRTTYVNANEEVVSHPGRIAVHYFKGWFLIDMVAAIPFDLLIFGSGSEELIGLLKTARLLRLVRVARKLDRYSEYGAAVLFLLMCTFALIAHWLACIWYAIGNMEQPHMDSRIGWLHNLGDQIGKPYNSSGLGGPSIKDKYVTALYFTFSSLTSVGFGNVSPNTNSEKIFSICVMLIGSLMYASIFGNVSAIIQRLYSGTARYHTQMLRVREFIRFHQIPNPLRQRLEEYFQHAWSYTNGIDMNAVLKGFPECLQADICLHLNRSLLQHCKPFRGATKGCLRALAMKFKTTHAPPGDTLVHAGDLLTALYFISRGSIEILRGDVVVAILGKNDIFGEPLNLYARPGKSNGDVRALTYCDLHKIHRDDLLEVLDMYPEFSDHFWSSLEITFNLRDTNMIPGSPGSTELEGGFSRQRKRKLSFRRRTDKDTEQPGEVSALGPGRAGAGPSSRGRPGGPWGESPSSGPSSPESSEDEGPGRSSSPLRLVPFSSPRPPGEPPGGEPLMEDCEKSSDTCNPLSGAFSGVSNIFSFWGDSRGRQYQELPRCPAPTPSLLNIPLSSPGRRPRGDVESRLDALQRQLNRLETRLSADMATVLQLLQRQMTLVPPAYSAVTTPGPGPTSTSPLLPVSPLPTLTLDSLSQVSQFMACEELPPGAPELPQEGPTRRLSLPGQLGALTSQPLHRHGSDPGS
Outline: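 hERG current measured in vitro by patch clamp at 1 µM.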

P2X purinoceptor 1 = target: T1, P2X purinoceptor 1 (Homo sapiens, UniProt P51575); experiment: Antagonist activity at P2X1 receptor (unknown origin) by FLIPR assay
T1 sequence (P51575 whole entry): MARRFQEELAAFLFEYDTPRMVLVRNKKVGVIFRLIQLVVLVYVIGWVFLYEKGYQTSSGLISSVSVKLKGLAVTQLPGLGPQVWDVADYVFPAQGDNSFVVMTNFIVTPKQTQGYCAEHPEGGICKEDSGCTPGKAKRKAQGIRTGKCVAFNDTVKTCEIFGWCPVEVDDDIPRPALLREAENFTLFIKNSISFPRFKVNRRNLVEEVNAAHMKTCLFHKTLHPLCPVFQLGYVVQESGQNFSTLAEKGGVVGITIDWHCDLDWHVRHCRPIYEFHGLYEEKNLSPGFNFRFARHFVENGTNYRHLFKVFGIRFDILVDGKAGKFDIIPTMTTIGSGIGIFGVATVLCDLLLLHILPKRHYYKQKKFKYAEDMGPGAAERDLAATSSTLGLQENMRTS

P2Y purinoceptor 2 = P2Y purinoceptor 2 (Homo sapiens, UniProt P41231); experiment: Antagonist activity at P2Y2 receptor (unknown origin)
Sequence of P2Y purinoceptor 2 (P41231 whole entry): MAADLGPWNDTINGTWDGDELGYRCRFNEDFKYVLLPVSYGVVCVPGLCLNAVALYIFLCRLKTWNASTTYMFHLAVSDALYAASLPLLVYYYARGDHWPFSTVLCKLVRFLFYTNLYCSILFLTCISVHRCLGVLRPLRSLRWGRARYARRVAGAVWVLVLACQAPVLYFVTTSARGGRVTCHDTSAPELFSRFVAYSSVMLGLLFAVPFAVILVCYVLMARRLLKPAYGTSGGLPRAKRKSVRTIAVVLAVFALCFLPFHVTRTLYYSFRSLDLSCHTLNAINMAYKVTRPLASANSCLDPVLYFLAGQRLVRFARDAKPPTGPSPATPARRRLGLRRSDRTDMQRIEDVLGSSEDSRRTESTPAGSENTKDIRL

P2Y purinoceptor 12 = P2Y purinoceptor 12 (Homo sapiens, UniProt Q9H244); experiment: Antagonist activity at P2Y12 receptor (unknown origin)
Sequence of P2Y purinoceptor 12 (Q9H244 whole entry): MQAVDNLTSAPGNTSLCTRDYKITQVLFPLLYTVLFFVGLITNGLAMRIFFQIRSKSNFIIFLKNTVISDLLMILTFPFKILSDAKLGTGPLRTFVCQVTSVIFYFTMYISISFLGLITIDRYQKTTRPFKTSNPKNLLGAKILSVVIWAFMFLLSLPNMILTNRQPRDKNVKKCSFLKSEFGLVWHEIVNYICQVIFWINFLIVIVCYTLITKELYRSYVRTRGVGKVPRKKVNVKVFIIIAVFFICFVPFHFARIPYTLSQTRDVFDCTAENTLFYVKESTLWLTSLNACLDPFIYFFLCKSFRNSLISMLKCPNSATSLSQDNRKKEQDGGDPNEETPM

[34] = Aqueous solubility of the compound at pH 6.5; format: physicochemical; settings: aqueous medium; outline: as §2

SMILES: COC(=O)c1ccc(O)c2c1C1(CCN(CC(C)(C)C)CC1)CN2c1ccccc1NC(=O)Nc1ccc(OC(F)(F)F)cc1
Stability (Liver microsome [1]): 57%
Stability (Liver microsome [2]): 48%
pIC50 (Platelet): 6.15
pIC50 (P2Y purinoceptor 1): 9.82

pIC50 (P2Y purinoceptor 1): 8.34
SMILES: CC(C)(C)CN1CCC2(CC1)CN(c1ccccc1NC(=O)Nc1ccc(OC(F)(F)F)cc1)c1cc(O)ccc12

SMILES: CC(C)(C)CN1CCC2(CC1)CN(c1ccccc1NC(=O)Nc1nc3ccc(Cl)nc3s1)c1c(O)ccc(Cl)c12
solubility [3]: 680 µg/mL (≈ 1110 µM)
fold change (FC) (Rattus norvegicus [4]): 2.2
fold change (FC) (Rattus norvegicus [5]): 2.5
Activity (Rattus norvegicus [6]): 74%
Activity (Rattus norvegicus [7]): 66%
Activity (Rattus norvegicus [8]): Active
Activity (Rattus norvegicus [9]): Dose-dependent effect
Activity (Rattus norvegicus [10]): Dose-dependent effect
ED50 (Rattus norvegicus [10]; read-out: ID50 (the source's name)): 6.6 mg/kg
Activity (Rattus norvegicus [11]): Dose-dependent effect
pIC50 (Rattus norvegicus [12]): 6.89
ED50 (Rattus norvegicus [12]; po, read-out: ID50): 7.3 mg/kg
concentration (Blood [13]): 240 nM
concentration (Blood [14]): 81 nM
concentration (Blood [15]): 39 nM
concentration (Blood [16]): 7 nM
bioavailability [17]: 22%
bioavailability [18]: 27%
half-life [19]: 8.2 h
half-life [20]: 9.4 h
Vd [21]: 3.3 L/kg
Vd [22]: 2.5 L/kg
clearance [23]: 7.7 mL/min/kg
clearance [24]: 4 mL/min/kg
fraction unbound [25]: 0.002
fraction unbound [26]: 0.007
fraction unbound [27]: 0.007
Activity (Oryctolagus cuniculus [28]): Non-toxic
Activity (Oryctolagus cuniculus [29]): Non-toxic
Activity (Oryctolagus cuniculus [30]): Non-toxic
concentration (Plasma [31]): 158000 nM
concentration (Plasma [32]): 24000 nM
concentration (Plasma [33]): 62000 nM
inhibition at 1 µM (hERG (KCNH2)): 96%
pIC50 (P2X purinoceptor 1): 6.74
pIC50 (P2Y purinoceptor 2): < 5.00
pIC50 (P2Y purinoceptor 12): < 5.00
Stability (Liver microsome [1]): 93%
Stability (Liver microsome [2]): 94%
pIC50 (Platelet): 6.89
pIC50 (P2Y purinoceptor 1): 9.92
solubility [34]: < 1 µg/mL

SMILES: COC(=O)[C@H](c1ccccc1Cl)N1CCc2sccc2C1 [CLOPIDOGREL]
fold change (FC) (Rattus norvegicus [4]): 8.2
fold change (FC) (Rattus norvegicus [5]): 6.2
Activity (Rattus norvegicus [7]): 67%
